Calls of active or inactive are those of the source.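 Rule for the calls, unless noted: active = viability at or below 30% in both replicate assays; inconclusive = viability at or below 30% in just one of the two assays; inactive = the rest.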
Key:
[1] = reduced viability of SK-BR-3 breast cancer cells – cell-based, 24 h, human, pilot screen (AID 572;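 active = viability at or below 10% of carrier control in both of two separate runs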;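 note: compound exposure lasted between 18 and 24 h rather than exactly 24 h; 100% = carrier-treated control wells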); settings: SK-BR-3 viability, CellTiter-Glo luminescence, at 10 µM, stronger effect = lower value
[2] = HUVEC growth inhibition – cell-based, human, primary screen (AID 575); settings: HUVEC proliferation, CellTiter-Glo luminescence, 72 h; at 10 µM; stronger effect = lower value;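 note: 100% = median of untreated cell wells with 0.1% DMSO on each plate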
Summary of the method: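 Test system – primary HUVEC, no more than 12 passages · Dosing – one dose, 10 µM final, 0.1% DMSO · Times – 72 h treatment at 37 °C · Measured by – ATP-based CellTiter-Glo luminescent read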

[3] = H69AR cell proliferation blockers – human, duplicate replicates, primary screen (AID 580;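 active = viability at or under a set limit in both replicates, limit being median viability minus 3 SD, cut at about 48% in these data, passing the limit was not always enough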;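 note: 100% = mean luminescence of untreated wells and 0% = no signal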); settings: H69AR lung tumor cells viability, ATP luminescence, 72 h; at 10 µM; stronger effect = lower value
[4] = MRP1 drug-resistance reversers in H69AR cells – cell-based, doxorubicin co-treatment, pilot screen (AID 601;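 active = viability loss from added drug above about 55%, and viability with drug at most 40%, in both replicates, limit read from the data, passing the limit was not always enough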); settings: CellTiter-Glo, 72 h, at 10 µM; for differential viability (reversal): stronger effect = higher value
[5] = yeast transport mutant growth inhibition pilot in 384-well plates, post-Golgi transport modulator project (AID 636; in the data active = inhibition above about 31%); settings: absorbance 615 nm, about 18 h, stronger effect = higher value
[6] = growth suppression of yeast trafficking mutant, preliminary HTS, modulators of trafficking downstream of Golgi apparatus project, 1536-format plate, OD 615 nm (AID 637; in the data active = inhibition above about 30%); settings: yeast transport mutant growth, absorbance 615 nm, 18 h; stronger effect = higher value
[7] = H69AR cells + 2 uM doxorubicin, measured here: viability with 2 uM doxorubicin, stronger effect = lower value
[8] = H69AR cells, compound alone cytotoxicity

| Compound | viability [1] | viability [2] | viability [3] | differential viability (reversal) ([4]; H69AR cells + 2 uM doxorubicin) | viability [4, 7] [%] | viability [4, 8] [%] | inhibition [5] | inhibition [6] |
| --- | --- | --- | --- | --- | --- | --- | --- | --- |
| O=C1c2ccccc2NC(c2cccc(F)c2)N1Cc1ccco1 (stereo not drawn) | 53% (inactive) | 103% (inactive) | 92% (inactive) | 4.72% (inactive) | 87.3 | 92 | -6.85% (inactive) | -1.64% (inactive) |
| CCCCOc1ccc(C(=O)Nc2ccc(N3CCN(C(C)=O)CC3)cc2)cc1 | 81% (inactive) | 88.8% (inactive) | 94.4% (inactive) | -11.3% (inactive) | 106 | 94.4 | -1.78% (inactive) | 0.91% (inactive) |
| Cc1ccc2nc(/C(C#N)=N/O)[nH]c2c1 | 115% (inactive) | 84.9% (inactive) | 78.2% (inactive) | -2.1% (inactive) | 80.3 | 78.2 | -4.53% (inactive) | 0% (inactive) |
| Cc1nc(CNS(=O)(=O)c2cccc(F)c2)cs1 | 64% (inactive) | 93.3% (inactive) | 91.4% (inactive) | 1.23% (inactive) | 90.1 | 91.4 | -1.95% (inactive) | 12.1% (inactive) |
| C/C(Cl)=C\Cn1c(NCCc2ccccc2)nc2c1c(=O)n(C)c(=O)n2C | 86% (inactive) | 78.7% (inactive) | 76% (inactive) | 9.38% (inactive) | 66.6 | 76 | -7.97% (inactive) | 2.17% (inactive) |
| COC(=O)c1sc(S(=O)(=O)N2CCN(c3ccccc3)CC2)c(C(=O)OC)c1C | 69% (inactive) | 96.1% (inactive) | 85.6% (inactive) | -1.87% (inactive) | 87.5 | 85.6 | -8.63% (inactive) | 4% (inactive) |
| O=C(NCc1ccccc1)C1CCCN(S(=O)(=O)c2cccnc2)C1 (stereo not drawn) | 92% (inactive) | 95.5% (inactive) | 99% (inactive) | 6.21% (inactive) | 92.8 | 99 | -4.66% (inactive) | -3.81% (inactive) |
| CCOc1ccc2c(c1)c1nnc(SCC(=O)N3CCC(C)CC3)nc1n2C | 84% (inactive) | 70.9% (inactive) | 95.8% (inactive) | 8.51% (inactive) | 87.3 | 95.8 | -3.78% (inactive) | -1.45% (inactive) |
| COc1ccc(Cn2nnnc2CN2CCOCC2)cc1 | 100% (inactive) | 97.4% (inactive) | 96.7% (inactive) | -5.83% (inactive) | 102 | 96.7 | -6.85% (inactive) | -0.81% (inactive) |
| COc1ccc(-c2nsc(SCC(=O)Nc3cc(C)on3)n2)cc1 | 79% (inactive) | 79.4% (inactive) | 84.8% (inactive) | -5.36% (inactive) | 90.2 | 84.8 | -5.07% (inactive) | 3.09% (inactive) |
| Cc1nnc(SCc2nnc(-c3ccccc3Br)o2)n1-c1ccccc1 | 86% (inactive) | 87.5% (inactive) | 90.2% (inactive) | -3.37% (inactive) | 93.6 | 90.2 | 0.41% (inactive) | 0% (inactive) |
| CCOc1ccc(NC(=O)Cn2nnc(-c3ccccc3F)n2)cc1 | 105% (inactive) | 100% (inactive) | 94.6% (inactive) | 7.41% (inactive) | 87.2 | 94.6 | -4.42% (inactive) | -2.3% (inactive) |
| O=C(COC(=O)CCC1CCCC1)Nc1ccc(Cl)cn1 | 107% (inactive) | 101% (inactive) | 98.6% (inactive) | 5.36% (inactive) | 93.2 | 98.6 | 0% (inactive) | -1.45% (inactive) |
| CCN(CC)CCCNC1CCS(=O)(=O)C1 (stereo not drawn) | 126% (inactive) | 83% (inactive) | 87.9% (inactive) | 4.3% (inactive) | 83.6 | 87.9 | -3.42% (inactive) | -4.52% (inactive) |
| O=S(=O)(Nc1nc2ccccc2nc1NCc1ccco1)c1cccs1 | 91% (inactive) | 100% (inactive) | 29% (active) | -23% (inactive) | 51.9 | 29 | -5.68% (inactive) | 0.73% (inactive) |
| CC(C)(C#N)Nn1cnnc1 | 135% (inactive) | 104% (inactive) | 85.9% (inactive) | -4.76% (inactive) | 90.7 | 85.9 | -4.73% (inactive) | 4.18% (inactive) |
| Cc1ccc2cc(CN(Cc3ccc(F)cc3)Cc3nnnn3C3CCCC3)c(=O)[nH]c2c1 | 100% (inactive) | 71.2% (inactive) | 78.7% (inactive) | 4.34% (inactive) | 74.4 | 78.7 | -4.19% (inactive) | 3.09% (inactive) |
| Cc1ccc(-n2ncc3c(=O)n(CC(=O)NCc4ccco4)cnc32)cc1 | 105% (inactive) | 76.5% (inactive) | 81.3% (inactive) | -12.3% (inactive) | 93.6 | 81.3 | 1.92% (inactive) | 1.77% (inactive) |

| Compound | viability [1] | viability [2] | viability [3] | differential viability (reversal) ([4]; H69AR cells + 2 uM doxorubicin) | viability [4, 7] [%] | viability [4, 8] [%] | inhibition [5] | inhibition [6] |
| --- | --- | --- | --- | --- | --- | --- | --- | --- |
| Nn1c(SCC(=O)Nc2ccc(S(=O)(=O)N3CCCC3)cc2)nnc1C(F)(F)F | 110% (inactive) | 89.7% (inactive) | 90.8% (inactive) | -6.72% (inactive) | 97.6 | 90.8 | 0% (inactive) | 3.11% (inactive) |
| CCOc1cccc2cc(C(=O)N3CCN(C/C=C/c4ccccc4)CC3)c(=O)oc12 | 89% (inactive) | 106% (inactive) | 91.4% (inactive) | 22.8% (inactive) | 68.6 | 91.4 | -5.68% (inactive) | -4.73% (inactive) |
| COCCCC/C(=N\OCCN)c1ccc(C(F)(F)F)cc1 | 84% (inactive) | 55.7% (inactive) | 104% (inactive) | 20% (inactive) | 83.9 | 104 | -0.91% (inactive) | -6.83% (inactive) |
| NS(=O)(=O)c1cc2c(cc1C(F)(F)F)NCNS2(=O)=O | 100% (inactive) | 91% (inactive) | 109% (inactive) | 8.31% (inactive) | 101 | 109 | 1.17% (inactive) | 3.33% (inactive) |
| CCOc1ccccc1-n1c(SCC(=O)NC2CCCC2)nnc1-c1ccoc1C | 77% (inactive) | 97% (inactive) | 93% (inactive) | 1.66% (inactive) | 91.3 | 93 | 0.91% (inactive) | -4.92% (inactive) |
| CC(=O)NCCCCCCNC(C)=O | 125% (inactive) | 100% (inactive) | 94.5% (inactive) | 5.61% (inactive) | 88.9 | 94.5 | 4.94% (inactive) | -1.17% (inactive) |
| COC(=O)c1cccc(NC(=O)CN2CCN(Cc3ccccc3)CC2)c1 | 56% (inactive) | 105% (inactive) | 90.5% (inactive) | -2.89% (inactive) | 93.4 | 90.5 | -5.34% (inactive) | -0.36% (inactive) |
| CC(C)c1nc(NCC2CCCO2)c(C#N)c2c1COC(C)(C)C2 (stereo not drawn) | 95% (inactive) | 74.9% (inactive) | 89.1% (inactive) | 4.7% (inactive) | 84.4 | 89.1 | -9.86% (inactive) | 13.9% (inactive) |
| Cc1nc2ncnn2c(C)c1CCC(=O)NCCCN1CCN(c2cccc(Cl)c2)CC1 | 78% (inactive) | 76.4% (inactive) | 96.5% (inactive) | 6.44% (inactive) | 90.1 | 96.5 | -2.21% (inactive) | -3.77% (inactive) |
| c1ccc(-c2ccc(-c3ccccn3)nn2)nc1 | 112% (inactive) | 55.3% (inactive) | 59.4% (inactive) | -10.1% (inactive) | 69.5 | 59.4 | -6.27% (inactive) | -0.63% (inactive) |
| CC(=O)OCC(=O)[C@@]12OC(C)(C)O[C@@H]1C[C@H]1[C@@H]3C[C@H](F)C4=CC(=O)C=C[C@]4(C)[C@@]3(F)[C@@H](O)C[C@@]12C | 104% (inactive) | 62.1% (inactive) | 106% (inactive) | 2.31% (inactive) | 104 | 106 | 0.65% (inactive) | -1.83% (inactive) |
| CCCn1c(SCC(=O)NC(=O)NCc2ccco2)n[nH]c1=O | 101% (inactive) | 90.4% (inactive) | 96.6% (inactive) | 1.45% (inactive) | 95.1 | 96.6 | -2.8% (inactive) | -3.64% (inactive) |
| CCOC(=O)N1CCC(N(CCCOC)C(=O)Nc2ccc(CC)cc2)CC1 | 106% (inactive) | 92.7% (inactive) | 98.9% (inactive) | 13% (inactive) | 86 | 98.9 | -0.26% (inactive) | -2.3% (inactive) |
| COCCNC(=O)CN1CCC(NC(=O)Nc2ccc(C(F)(F)F)cc2)CC1 | 92% (inactive) | 96.5% (inactive) | 102% (inactive) | 8.66% (inactive) | 93.5 | 102 | -5.54% (inactive) | 0.55% (inactive) |
| Cc1cc(C(C)(C)C)cc(C)c1CC1=NCCN1 | 120% (inactive) | 86.3% (inactive) | 89.9% (inactive) | 7.59% (inactive) | 82.3 | 89.9 | -2.73% (inactive) | -4.5% (inactive) |
| CCC(=O)Nc1cc(Cl)ccc1N1CCN(C(=O)CC)CC1 | 70% (inactive) | 92.6% (inactive) | 88.5% (inactive) | 3.43% (inactive) | 85 | 88.5 | -4.66% (inactive) | 0.73% (inactive) |
| CCOC(=O)c1sc(NC(=O)CSc2nnc(-c3ccc(OC)cc3)n2CCOC)nc1C | 99% (inactive) | 97.2% (inactive) | 101% (inactive) | 21.8% (inactive) | 79.6 | 101 | -4.94% (inactive) | 1.31% (inactive) |
| Cc1ccc2c(C)nc(NC3=NCN(C(C)C)CN3)nc2c1 | 106% (inactive) | 94.3% (inactive) | 84.3% (inactive) | -15.4% (inactive) | 99.7 | 84.3 | -5.89% (inactive) | 0.48% (inactive) |
